The list is not random: actives were taken first. Their share in the collection is about 2.6%.
EP2 mod: EP2 receptor (human) modulation; P43116; EP2-expressing cells, cAMP HTRF FRET, PGE2 co-stimulation; induction, % at 25 µM; actives 0.83% (n = 260,000);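 active = compounds whose cAMP rise, as percent of the full-agonist control response, exceeds 60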;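 also: rat C6 glioma line stably carrying human EP2 under a CMV promoter; the protocol text gives 20 µM as final concentration; 100% = response of wells given 1 µM PGE2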
Target sequence (P43116 whole entry, looked up): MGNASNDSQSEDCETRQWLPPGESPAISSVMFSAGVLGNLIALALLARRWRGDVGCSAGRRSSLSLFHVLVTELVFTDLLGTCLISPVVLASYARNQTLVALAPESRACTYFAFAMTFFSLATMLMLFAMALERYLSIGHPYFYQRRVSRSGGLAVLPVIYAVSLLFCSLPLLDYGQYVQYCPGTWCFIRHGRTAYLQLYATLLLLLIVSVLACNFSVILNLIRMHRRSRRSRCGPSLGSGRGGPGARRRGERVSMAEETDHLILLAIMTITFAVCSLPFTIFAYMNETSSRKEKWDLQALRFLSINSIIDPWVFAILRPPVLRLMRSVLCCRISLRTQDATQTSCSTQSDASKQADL
EP2 antag: EP2 receptor (human) inhibition; inhibition, % at 25 µM; AID 1422; P43116; actives 0.52% (n = 260,000); C6 glioma cells expressing human EP2, cAMP TR-FRET; cells stimulated with saturating PGE2;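 active = percent inhibition above 40 after rounding to a whole number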;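 also: rat C6 glioma host cells with rolipram phosphodiesterase inhibitor present; the protocol text gives 20 µM as final concentration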
T cell modulator: T cell immune modulation candidate | 2C CD8+ T cell-vesicle binding, flow cytometry; active compounds read low | response (vesicle binding), % at 7 µM | actives 0.068% (n = 330,000);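 active = response, share of CD8 T cells binding vesicles, and their 90th percentile fluorescence all below set limits, cut at about 80% in these data, passing the limit was not always enough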;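 also: values below 100% mean blocked vesicle binding to the CD8+ T cells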
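incubation = binding step 1.5 h, 37 °C, antibody labelling 20 min, ice | test system = 2C mouse CD8+ T cells | read-out basis = percent CD8+ FL2 mean versus row control | controls = Peptide-free naked vesicles (low) and QL9 vesicles with 0.7% DMSO vehicle (high) | detection = flow cytometry of vesicle-bound cells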
MC4R barr agon: agonists of human melanocortin 4 receptor (MC4R) beta-arrestin | AID 540308 | U2OS MC4R beta-arrestin complementation, luminescence; percent of melanotan II response, DMSO zero | actives 0.98% (n = 360,000) | activation, % at 8.9 µM | P32245;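 active = activation above a per-plate cutoff, the mean activation of sample wells on that plate plus 3 SD, cut at about 8% in these data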
Target sequence (P32245 whole entry, looked up): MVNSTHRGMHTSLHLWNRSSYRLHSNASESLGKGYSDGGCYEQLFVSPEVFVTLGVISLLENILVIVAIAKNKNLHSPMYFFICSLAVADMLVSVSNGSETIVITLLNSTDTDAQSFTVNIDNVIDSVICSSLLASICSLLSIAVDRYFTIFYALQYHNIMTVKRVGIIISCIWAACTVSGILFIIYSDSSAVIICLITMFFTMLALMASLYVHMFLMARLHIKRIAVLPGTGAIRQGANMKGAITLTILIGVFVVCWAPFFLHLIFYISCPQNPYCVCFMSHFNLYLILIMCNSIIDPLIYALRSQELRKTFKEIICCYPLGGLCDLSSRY
MC4R antag cAMP: antagonists of human melanocortin 4 receptor (MC4R). P32245. MC4R-expressing cells, MTII-stimulated cAMP, LANCE TR-FRET. inhibition, % at 6.5 µM. actives 0.48% (n = 360,000). AID 540295;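 active = inhibition above its plate's cutoff, the mean of tested wells on that plate plus 3 SD, cut at about 29% in these data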;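 also: 0% = Melanotan II alone and 100% = Melanotan II plus saturating MCL0020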
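Material: human MC4R-expressing U2OS cells. Probe or stimulus: Melanotan II challenge. Dosing: 6.5 µM single dose. Times: 30-min compound, 1-h challenge, 1-h detection, room temperature. Technique: TR-FRET with Eu-cAMP and labeled anti-cAMP, 671 nm. Replication: singlicate.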
Granule exo inh: lytic granule exocytosis inhibition; TALL-104 LAMP-1 surface exposure, flow cytometry; cells stimulated with thapsigargin and PMA; inhibition, % at 10 µM; actives 0.66% (n = 360,000); AID 651702;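 active = inhibition above about 55%, limit read from the data; inconclusive = no clear call, values can overlap the other calls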
Active calls of the source: *; i = inactive; ? = inconclusive; · = no result given; ! = repeats disagree.

SMILES | EP2 mod | EP2 antag | T cell modulator | MC4R barr agon | MC4R antag cAMP | Granule exo inh
CC(C)(C)C1=CC=C(C(C)(C)C)C(=O)C1=O | -47 | 102* | 321 | · | · | ·
C(=N\NC(=Nc1ccccc1)c1ccccn1)/c1ccccn1 | 7 | 10 | 365 | 2 | 7 | -4
COC(=O)[C@]1(Cc2ccccc2)N[C@H](c2ccc(-c3cccc(Cl)c3)c(OC)c2)[C@@H]2C(=O)N(C)C(=O)[C@@H]21 | · | · | · | 2 | 14 | -2
CCc1ccc2[nH]c(=O)c(CN(Cc3ccccc3)Cc3nnnn3C3CCCCC3)cc2c1 | 74* | 17 | · | · | · | ·
CCN1/C(=C/c2ccc3cc(C)ccc3[n+]2CC)Sc2ccc3sccc3c21 | · | · | i | 14* | -6 | 74*
CCOC(=O)c1ccccc1NC(=O)CSc1nnnn1C1CCCCC1 | 64*! | 3 | 190 | 0 | 1 | -2
COc1ccc(-n2c(=O)c3ccccc3c3ccccc3c2=O)cc1 | 20 | 10 | 216 | 1 | -2 | 0
OCCCCc1nccc2c1[nH]c1ccccc12 | -5 | 8 | 17 | 0 | 6 | -6
CC(=O)c1cccc(Nc2nc(-c3ccc(O)cc3O)cs2)c1 | -136 | 70* | · | · | · | ·
CCSc1cnn(-c2ccccc2)c(=O)c1SCC | 3 | 136* | 178 | -1 | 10 | 1
CCCc1nc(C)c2c(=O)[nH]c(-c3cc(S(=O)(=O)N4CCN(CC)CC4)ccc3OCC)nn12 | · | 14 | 456 | 1 | 4 | 4
Cc1cc([N+](=O)[O-])nn1CC(=O)NC1CCCCC1 | · | · | 310 | -2 | 2 | -5
S=C(Nc1ccccc1)N1CCc2ccccc21 | · | · | 88 | -3 | 4 | -5
Cc1ccc(NC(=O)c2nc[nH]c2C(=O)NC2CCN(C(=O)OC(C)(C)C)CC2)cc1 | · | · | 415 | 0 | 7 | -3
O=C1C2C3C=CC(CO)(O3)C2C(=O)N1c1ccccc1-c1ccccc1 (configuration not stated) | 6 | 17 | 185 | -3 | -3 | 64*
CC1(C)CC(=O)C2=C(C1)Nc1ccccc1NC2c1cc(O)ccc1O (configuration not stated) | -88 | 47* | · | · | · | ·
Nc1sc2c(c1C(=O)c1ccc(Br)cc1)CCC2 | 78* | 9 | · | · | · | ·
CC(C)=CCc1c2c(c3occ(-c4ccc(O)cc4)c(=O)c3c1O)C=CC(C)(C)O2 | 37 | 12 | 352 | 0 | -1 | -2
COc1cc(C)c(S(=O)(=O)NCc2cccs2)cc1C | 2 | · | 248 | -2 | -4 | -5
O=c1[nH]c(=S)n(-c2ccccc2F)c(O)c1/C=C1\C=Nc2ccccc21 | -99 | 116* | · | · | · | ·
CC1CCCN(C(=O)c2cc(-c3cccs3)nc3ccccc23)C1 (configuration not stated) | · | · | 601 | 1 | 4 | -1
O=[N+]([O-])/C=C\c1ccc(N2CCCC2)c(F)c1 | -89 | 35 | · | -1 | 9 | 75*
CN(C(=O)CSc1nnc(-c2ccccc2F)n1N)C1CCCCC1 | · | · | 394 | -2 | 1 | -1
CCOC(=O)c1[nH]c(C)c(/C(O)=C2\C(=O)C(=O)N(CCCN3CCOCC3)C2c2cccs2)c1C (configuration not stated) | 14 | 88* | 415 | -3 | 9 | 0
O=C1CC(c2cccs2)Cc2nc(NC(=O)C3CC3)ncc21 (configuration not stated) | -18 | -2 | 467 | 0 | 11 | 3
SMILES | EP2 mod | EP2 antag | T cell modulator | MC4R barr agon | MC4R antag cAMP | Granule exo inh
NC(=O)c1ccc(NC(=O)CSC(=O)c2ccccc2)cc1 | · | · | 178 | -4 | 16 | 2
CCCCNC(=O)/C(C#N)=C/c1ccc2c(c1)OCCO2 | -17 | 6 | 0.0* | -3 | 3 | 1
C=CCC[C@H](Cc1ccc(F)cc1)C(=O)OC[C@H](Cc1c[nH]c2ccccc12)NC(=O)[C@H](CC=C)CC(=O)N(CCO)Cc1ccccc1 | · | · | 221 | 2 | 20 | 59*
CCC(C)[C@@H](N)C(=O)N/N=C/c1cccc2nccnc12 (some centres not stated) | -29 | 0 | 235 | · | · | ·
COc1ccc(Cl)cc1Nc1nc(-c2cccnc2)cs1 | · | · | 178 | -1 | 7 | 5
O=c1cc(-c2ccccc2)nc(N2CCN(Cc3ccccc3)CC2)[nH]1 | -22 | 7 | 168 | 1 | -5 | 0
OC1(c2ccc(Cl)cc2)CCN(Cc2nc(-c3cnccn3)no2)CC1 | 12 | 4 | 204 | 3 | 11 | -2
Cc1ccccc1NS(=O)(=O)c1ccc(NC(=O)CSCc2ccc(Br)cc2)cc1 | -22 | 5 | 0.0* | -1 | 9 | 3
COc1ccc(NC(=O)CSc2nc3n[nH]c(C)c3c(=N)n2-c2ccc(Cl)c(C)c2)cc1OC | · | · | 590 | 25* | 17 | 0
COc1ccc(NC(=S)N2CCCC2)cc1OC | 15 | 10 | 484 | -3 | 3 | 4
Cc1c(C(C)C)c(=O)n(-c2ccc(S(=O)(=O)NCc3ccccc3)cc2)n1C | -12 | 4 | 595 | 0 | -3 | 2
O=[N+]([O-])c1ccc(N/N=C/c2cccc(O)c2O)cc1 | · | · | 259 | -5 | -1 | -16
Cc1ccc(C2C(=O)N(C3CCCC3)CC(=O)N2CC2COc3ccccc3O2)cc1 (configuration not stated) | -6 | 1 | 165 | 2 | -3 | 1
Cc1ccc(NC(=O)C(Cc2ccccc2)NC(=O)OCc2ccccc2)cc1C (configuration not stated) | 55 | 3 | 619 | 8.8* | 11 | -3
CCOc1ccc2nc(NCCNC(=O)Nc3ccccc3)c(C#N)cc2c1 | -33 | 12 | 404 | 9.6* | -3 | -1
COc1ccc2[nH]c(=O)c(CN(C(=S)NC(C)c3ccccc3)C3CCCC3)cc2c1 (configuration not stated) | 5 | 45* | · | · | · | ·
Cc1ccc(SCn2nnc3ccccc3c2=O)c(C)c1 | 24 | 4 | 630 | 2 | 1 | -4
O=c1c2oc3ccccc3c2[nH]c(=S)n1-c1ccc(F)cc1 | 65* | 15 | 341 | 0 | 20 | 4
COC(=O)[C@]12CCCCC=C1N(CCc1ccc(OC)c(OC)c1)C(=O)[C@H](CC(=O)NCc1cccc3ccccc13)C2 | · | · | · | · | · | -5
CC(=O)c1ccc(Nc2nc(C(N)Cc3ccc(C(F)(F)F)cc3)cs2)cc1 (configuration not stated) | · | · | · | 7 | 9 | 18
O=C(Cc1coc(-c2ccc(F)cc2)n1)Nc1ccccc1 | -28 | 10 | 370 | 1 | 1 | 4
O=C1c2ccccc2-c2cc(Br)ccc2NC1O (configuration not stated) | · | · | · | 2 | -1 | 7
